Compound activity: PubChem, Sanford-Burnham Center for Chemical Genomics
SENP8 block-1 = SENP8 protease inhibition; Q96LD8; purified SENP8, Z-RLRGG-aminoluciferin cleavage, luminescence; inhibition, % at 10 µM; 1.2% of 330,000 active; AID 2540; in the data active = inhibition above about 50%
SENP6 inh = blocks the human protease SENP6; 1.8% of 330,000 active; inhibition, % at 10 µM; Recombinant SENP6 catalytic domain, aminoluciferin luminescence; Q9GZR1;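 active = inhibition above about 50% at the single tested dose, limit read from the data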;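 also: plate controls were DMSO wells with enzyme for no effect and DMSO wells lacking enzyme for full effect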
SENP7 block = blocks the human protease SENP7; Q9BQF6; recombinant SENP7, Z-RLRGG-aminoluciferin luminescence, 40 min; inhibition, % at 5 µM; 1.5% of 330,000 active; AID 434973;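 active = inhibition above about 50% at the single test dose, limit read from the data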;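 also: plate controls were DMSO with enzyme for no effect and no enzyme buffer wells for full effect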
Target sequence (Q9BQF6 706-1050 limits assumed): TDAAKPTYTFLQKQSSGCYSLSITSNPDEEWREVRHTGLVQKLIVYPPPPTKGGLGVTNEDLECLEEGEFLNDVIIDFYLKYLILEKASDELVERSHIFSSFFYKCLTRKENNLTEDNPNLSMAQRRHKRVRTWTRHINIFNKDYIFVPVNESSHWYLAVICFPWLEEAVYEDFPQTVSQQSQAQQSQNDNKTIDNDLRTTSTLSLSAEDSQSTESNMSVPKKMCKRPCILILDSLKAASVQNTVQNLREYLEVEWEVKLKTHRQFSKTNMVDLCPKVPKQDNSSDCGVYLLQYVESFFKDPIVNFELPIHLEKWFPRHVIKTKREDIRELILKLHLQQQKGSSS
SENP8 block-2 = inhibitors of human SENP8 protease; inhibition, % at 20 µM; recombinant SENP8, Nedd8 substrate fluorescence; 0.64% of 360,000 active; in the data active = inhibition mostly above about 40%, no sharp cut-off; inactive = mostly below about 27%
UBC13 inh = inhibitors of human UBC13 polyubiquitin chain formation | P61088 | TR-FRET | inhibition, % at 20 µM | 0.47% of 330,000 active | AID 485273; in the data active = inhibition above about 45%, passing the limit was not always enough
Target sequence (P61088 whole entry, looked up): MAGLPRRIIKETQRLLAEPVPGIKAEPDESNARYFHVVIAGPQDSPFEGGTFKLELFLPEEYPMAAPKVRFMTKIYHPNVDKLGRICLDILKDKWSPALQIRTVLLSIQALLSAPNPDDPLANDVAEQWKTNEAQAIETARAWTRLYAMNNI
Apaf1 inhib = human Apaf-1 inhibition; O14727; reconstituted apoptosome caspase-3 activity, DEVD-Rh110 fluorescence; inhibition, % at 20 µM; 0.71% of 330,000 active; active = inhibition of at least 40% at 20 µM;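 also: plate controls were DMSO wells for no effect and DEVD-CHO caspase inhibitor wells for full effect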
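System – cell-free apoptosome with Apaf-1, procaspase-3 and caspase-9 · Buffer or medium – pH 7.5 Hepes buffer with CHAPS, BSA, DTT · Also added – cytochrome c with DEVD-Rh110 · Times – 30 min compound preincubation, 50 min activation, room temperature · Technique – Rh110 fluorescence intensity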
SENP8 inh conf = confirmation of human SENP8 protease inhibitors; purified SENP8, Nedd8-AMC/pro-Nedd8 cleavage fluorescence, 30 min; shares compounds with SENP8 block-2; AID 624319; 15% of 1,400 active; inhibition, % at 25 µM; in the data active = inhibition mostly above about 39%, no sharp cut-off; inactive = mostly below about 34%
* = called active by the depositor; i = inactive; . = not tested or not shown. An excerpt weighted towards active compounds, which were near 3% of everything screened.

SMILES | SENP8 block-1 | SENP6 inh | SENP7 block | SENP8 block-2 | UBC13 inh | Apaf1 inhib | SENP8 inh conf
CC(C)[C@@H](C(=O)N[C@@H](C(=O)O)c1ccccc1)N1C(=O)N2CCc3c([nH]c4ccccc34)[C@@]2(C)C1=O | -10 | -15 | -4 | 44* | -13 | -9 | 18
O=C(/C=C/c1ccc2c(c1)OCO2)c1ccc(O)cc1O | . | . | . | 40* | . | . | 16
CCCC(=O)N1CCC1(C)C(=O)Nc1ccc2c(c1)CCN2C(C)=O (centres undefined) | . | . | . | 8 | . | . | .
CCCN(CCC)CCCNc1ccc(C(=O)Nc2cccc(OC)c2)cc1[N+](=O)[O-] | -6 | -9 | -16 | 35* | -41 | 3 | 6
CCOC(=O)/C(=N/Nc1ccccc1)N1CCCc2ccccc21 | 0 | -9 | 1 | 43* | 1 | 15 | 18
C/C(=N/O)c1ccccn1 | -3 | -8 | 2 | 51* | -3 | -6 | 5
Cc1cc(=S)[nH]c2c(C)cccc12 | -10 | -4 | 0 | 40* | -3 | 1 | 13
CCOC(=O)/C(=C\c1ccc([N+](=O)[O-])o1)NC(=O)c1ccccc1 | -4 | -16 | 10 | 42* | -12 | -4 | 22
CC1(C(=O)Nc2cnc3ccccc3c2)CCN1Cc1ccccc1Cl (centres undefined) | . | . | . | -9 | . | . | .
O=C(COC(=O)c1ccc([N+](=O)[O-])o1)NCc1ccc(F)cc1 | -3 | 6 | 4 | 43* | -11 | 15 | 78*
COc1cccc(OC)c1C(=O)NC(=S)N1CCCCC1c1cccnc1 (centres undefined) | 0 | 11 | 2 | 52* | 2 | 5 | 16
COc1cccc(C=Nc2cc(C(C)C)c(O)cc2C)c1O | . | . | . | 70* | . | . | 23
O=C(c1ccc(N2C(=O)CCC2=O)cc1)N1CCCSC1=Nc1ccccc1 | . | . | . | 18 | . | . | .
O=C(CN1CCN(C(=O)N2CCOCC2)CC1)Nc1ccc(Br)cc1 | -7 | -12 | 4 | 41* | 0 | 4 | 12
O=[N+]([O-])c1cccc(C(=Nc2cccc(Cl)c2)NO)c1 | 5 | -6 | 3 | 41* | -1 | 15 | 23
O=C(Nc1ccncc1)Nc1ccc(F)c(Cl)c1 | -18 | -14 | -6 | 11 | 8 | 9 | .
COc1ccc(C2CC3(CC(C)(C)NC(SC)=N3)Oc3cc(O)cc(C)c32)cc1 (centres undefined) | -10 | 6 | 4 | 44* | 2 | -1 | 9
Cc1cc(C)cc(OCC(=O)NNC(=O)CC(C)c2ccccc2)c1 (centres undefined) | . | . | . | 11 | . | . | .
CCN(C(=O)c1cn(C)c(=O)c2cc(OC)c(OC)cc12)c1cc(OC)ccc1OC | -1 | -13 | 0 | 43* | -4 | -3 | 13
CC1(C(=O)Nc2ccc3c(c2)OCCO3)CCN1Cc1ccc(-c2ccccn2)cc1 (centres undefined) | . | . | . | 18 | . | . | .
O=C1c2ccccc2C(c2nnnn2C2CCCCC2)N1CCc1ccc(O)cc1 (centres undefined) | . | . | . | 16 | . | . | .
COc1cc2c(C(=O)Nc3ccccc3F)cn(C)c(=O)c2cc1OC | 4 | 20 | 4 | 18 | 2 | 2 | .
O=CC(=Cc1ccccc1)c1ccccc1 | . | . | . | 14 | . | . | .
Cc1ccc(N2C(=O)[C@@H]3[C@H](C2=O)C2c4ccccc4C=CN2[C@@H]3C(=O)c2ccco2)cc1 (some centres undefined) | . | . | . | 49* | . | . | 89*
O=C(Nc1cccc(Cl)c1)c1ccc(NCCCN2CCOCC2)c([N+](=O)[O-])c1 | -6 | -6 | 0 | 41* | -16 | -11 | 13
SMILES | SENP8 block-1 | SENP6 inh | SENP7 block | SENP8 block-2 | UBC13 inh | Apaf1 inhib | SENP8 inh conf
COc1ccc(NC(=S)NC(NC(=O)c2cccc(C)c2)C(Cl)(Cl)Cl)c([N+](=O)[O-])c1 (centres undefined) | -4 | -12 | 0 | 42* | -16 | 12 | 8
O=C(NC1CCCCC1)C(c1cccc2ccccc12)n1c(=O)c(-c2ccco2)nc2ccccc21 (centres undefined) | . | . | . | -442 | . | . | .
COC(=O)c1ccc(NC(=O)c2cc3sccc3n2C)cc1 | . | . | . | -187 | . | . | .
COc1cc(C)ccc1S(=O)(=O)NC(=O)C1(C)CCN1C(=O)Cc1ccccc1Cl (centres undefined) | . | . | . | 14 | . | . | .
O=C(N/N=C/c1ccc([N+](=O)[O-])o1)c1ccccc1-n1cccc1 | 3 | 2 | 2 | 42* | -9 | 13 | 21
O=C(CCO)c1ccc(O)cc1 | 7 | -3 | -5 | 44* | 4 | -23 | 10
COc1ccc(N2C(=O)CC(Nc3cccc([N+](=O)[O-])c3)C2=O)cc1 (centres undefined) | -8 | 6 | 8 | 47* | 3 | 11 | 29
COCC(=O)N1CCN(c2ccc([N+](=O)[O-])cc2)CC1 | -4 | -3 | 4 | 42* | -19 | -1 | 26
O=C(CNc1ccc(F)cc1)N/N=C1\CCc2ccccc21 | -2 | 5 | 7 | -1 | 2 | 6 | .
Cc1cc(C)cc(N=Cc2c(O)c3ccccc3oc2=O)c1 | 5 | 27 | -7 | -422 | 18 | -9 | .
Cc1ccc(S(=O)(=O)N2C[C@H]3[C@H]4C(=O)N(c5ccccc5)C(=O)[C@H]4CC(=O)[C@H]3[C@@H]2c2ccccc2F)cc1 | . | . | . | 50* | . | . | 23
COc1ccc(N2CCN(c3cc(C(=O)Nc4cc(OC)c(OC)c(OC)c4)ncn3)CC2)cc1OC | . | . | . | 4 | . | . | .
CC1(C)OC(c2ccccc2)=C/C(=C/C=N/NC(=O)c2ccncc2)O1 | 0 | -14 | -5 | 41* | -62 | 12 | 24
CN(C)c1ccc(N=Cc2nc(-c3ccccc3)oc2O)cc1 | -12 | 7 | 32 | 40* | -85 | 14 | -6
O=[N+]([O-])c1ccc(C=NN2CCOCC2)s1 | . | . | . | 48* | . | . | 50*
CCC/C=C/c1ccc(CN2C(CC(C)C)C(=O)N(Cc3cn(CC4CCCCC4)nn3)CCS2(=O)=O)cc1 (centres undefined) | . | . | . | -1 | . | . | .
COc1ccccc1CNC(=O)[C@H](C)NC(=O)C1CCN(C(=O)[C@@H]2CCCN2C(=O)OC(C)(C)C)CC1 | 8 | 1 | -1 | 45* | 0 | -5 | 14
O=C(CN1CCc2ccccc2C1)N1CCN(S(=O)(=O)c2ccccc2)CC1 | 5 | 0 | 0 | 46* | 10 | 7 | 6
Cc1ccc(Cc2c(-c3ccc(Cl)cc3)nc3c(C)cc(Br)cn23)cc1 | . | . | . | 8 | . | . | .
CCOC(=O)C1=C(CN2CCSCC2)NC(=O)NC1c1cccc([N+](=O)[O-])c1 (centres undefined) | -5 | -27 | -9 | 44* | -7 | -7 | 19
O=C(c1ccccc1C(=O)N1CCN(c2ccccc2)CC1)N1CCN(c2ccccc2)CC1 | 4 | 10 | 4 | 49* | 3 | 16 | 18
